The subject of test [1] is Klebsiella aerogenes. Nature of the test: Antibacterial activity against Enterobacter aerogenes EA289 assessed as inhibition of visible growth after 18 hrs incubation by standard broth dilution method. In kind it is functional. The settings on record: EA289, 18 h. In outline: (§1)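 Broth microdilution per CA-SFM: inoculum 10^5 CFU in 200 μL Mueller–Hinton broth with 2-fold serial dilutions of compound; MIC = lowest concentration with no visible growth after 18 h at 37 °C. Independently repeated at least three times. Strains kept at −80 °C in 15% glycerol and grown routinely in MH broth at 37 °C.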
A general note: In broth dilution the organism is exposed to a series of concentrations in liquid medium.

Another test concerns Staphylococcus aureus. Put plainly: Antibacterial activity against Staphylococcus aureus DSM799 assessed as inhibition of visible growth after 18 hrs incubation by standard broth dilution method. In kind it is functional. The settings on record: DSM799, 18 h. In outline:
as §1

The test system of another test is Pseudomonas aeruginosa. Put plainly: Antibacterial activity against Pseudomonas aeruginosa PAO1 assessed as inhibition of visible growth after 18 hrs incubation by standard broth dilution method. The format is functional. The conditions noted are these: PAO1, 18 h. The gist of the method:
as §1

Test [2] concerns Pseudomonas aeruginosa PAO1. Put plainly: Inhibition of multidrug resistance efflux pump in Pseudomonas aeruginosa PAO1 assessed as dose required to restore 2 ug/ml doxycycline-induced inhibition of visible growth after 18 hrs by standard broth dilution method. The gist of the method:
(§2)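 Broth microdilution in MH broth, inoculum 10^5 CFU in 200 μL, 2-fold serial dilutions of derivative with fixed antibiotic (2 μg/mL). Lowest derivative concentration giving complete inhibition of visible growth after 18 h at 37 °C recorded. Antibiotics dissolved in DMSO. Independently repeated at least three times.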

In test [3] the test system is Klebsiella aerogenes. Put plainly: Inhibition of multidrug resistance efflux pump in Enterobacter aerogenes EA289 assessed as dose required to restore 2 ug/ml doxycycline-induced inhibition of visible growth after 18 hrs by standard broth dilution method. The gist of the method: as §2
Test [4] concerns Klebsiella pneumoniae. Nature of the test: Inhibition of multidrug resistance efflux pump in Klebsiella pneumoniae KPC2 ST258 assessed as dose required to restore 2 ug/ml doxycycline-induced inhibition of visible growth after 18 hrs by standard broth dilution method. The gist of the method: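 Broth microdilution in Mueller-Hinton broth, CA-SFM recommendations. Inoculum 10^5 CFU in 200 μL containing 2-fold serial dilutions of derivative plus doxycycline at 2 μg/mL, 37 °C for 18 h. Antibiotics dissolved in DMSO, up to 5% v/v. Repeated independently at least three times.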

In test [5] the test system is Klebsiella pneumoniae. Nature of the test: Antibacterial activity against Klebsiella pneumoniae KPC2 ST258 assessed as inhibition of visible growth after 18 hrs incubation by standard broth dilution method. In kind it is functional. The settings on record: KPC2, 18 h. In outline:
as §1

A short description of test [6]: Cytotoxicity against CHOK1 cells assessed as decrease in cell viability after 24 hrs by WST-1 assay. The format is cell-based. The conditions noted are these: Cricetulus griseus, CHO-K1, 24 h. The gist of the method:
(§3)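 CHO-K1 (McCoy's 5A) and human fibroblasts (DMEM), both with 10% bovine calf serum, 2 mM glutamine, penicillin/streptomycin, 37 °C, 5% CO2. Seeded, left overnight, then exposed to various compound concentrations in triplicate for 24 h at 37 °C. Washed three times in PBS, 30 min in PBS with 10% WST-1, A450. Viability as % of medium-only control; IC50 by nonlinear regression.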
(In general: Tetrazolium dyes change colour on reduction, which living cells bring about.)

The subject of test [7] is Pseudomonas aeruginosa PAO1. Put plainly: Inhibition of multidrug resistance efflux pump in Pseudomonas aeruginosa PAO1 assessed as dose required to restore 2 ug/ml chloramphenicol-induced inhibition of visible growth after 18 hrs by standard broth dilution method. The gist of the method:
as §2

Test [8] is described as follows: Cytotoxicity against human fibroblasts assessed as decrease in cell viability after 24 hrs by WST-1 assay. In kind it is cell-based. The settings on record: Fibroblast. In outline:
as §3

Test [9] has as its system Pseudomonas aeruginosa PAO1. Put plainly: Inhibition of multidrug resistance efflux pump in Pseudomonas aeruginosa PAO1 assessed as dose required to restore 2 ug/ml cefepime-induced inhibition of visible growth after 18 hrs by standard broth dilution method. The gist of the method:
as §2

From ChEMBL document CHEMBL3259616, “New Ianthelliformisamine derivatives as antibiotic enhancers against resistant Gram-negative bacteria” (J Med Chem, 2014) come the findings set out here.

Converted amounts (≈) assume the structure as drawn.

For orientation: MIC means the lowest concentration that inhibits growth of the organism. Turning to `C[C@H]1c2cccc(O)c2C(=O)C2=C(O)[C@]3(O)C(=O)C(C(N)=O)=C(O)[C@@H](N(C)C)[C@@H]3[C@@H](O)[C@@H]21` [DOXYCYCLINE], the MIC was 56 µM (≈ 24.9 µg/mL) in the test with Klebsiella aerogenes [1], < 3 µM in the test on Staphylococcus aureus and 112 µM (≈ 49.8 µg/mL) in the test with Pseudomonas aeruginosa.

Turning to `COc1c(Br)cc(/C=C/C(=O)NCCCNCCCCNCCCN)cc1Br` [IANTHELLIFORMISAMINE A], the MIC was > 200 µM in the test on Klebsiella aerogenes [1], 200 µM (≈ 104 µg/mL) in the test with Staphylococcus aureus, 200 µM (≈ 104 µg/mL) in the test with Pseudomonas aeruginosa and > 200 µM in the test on Klebsiella pneumoniae [5]. Also, the Activity in test [2] was 12.5 µM; with Klebsiella aerogenes [3], > 100 µM; in the test on Klebsiella pneumoniae [4], >100 µM. Further, the inhibition result in test [2] is “Dose-dependent effect”.

Turning to `COc1c(Br)cc(/C=C/C(=O)NCCCCN)cc1Br`, the MIC in the test with Klebsiella aerogenes [1], with Staphylococcus aureus, in the test on Pseudomonas aeruginosa and in the test with Klebsiella pneumoniae [5] was > 200 µM throughout. The Activity is > 100 µM in [2], > 100 µM in the test on Klebsiella aerogenes [3] and >100 µM in the test on Klebsiella pneumoniae [4]. The inhibition entry in test [2] is “Dose-dependent effect”.

As for `CO/N=C(\C(=O)N[C@@H]1C(=O)N2C(C(=O)[O-])=C(C[N+]3(C)CCCC3)CS[C@H]12)c1csc(N)n1` [CEFEPIME], the MIC in the test with Klebsiella aerogenes [1] worked out at 52 µM (≈ 25 µg/mL); with Pseudomonas aeruginosa it was 26 µM (≈ 12.5 µg/mL).

In the case of `COc1c(Br)cc(/C=C/C(=O)NCCCCCN)cc1Br`, the MIC in the test with Klebsiella aerogenes [1], with Staphylococcus aureus, with Pseudomonas aeruginosa and in the test on Klebsiella pneumoniae [5] was > 200 µM in each case. Besides, the Activity was > 100 µM in [2], > 100 µM in the test with Klebsiella aerogenes [3] and 6.25 µM in the test with Klebsiella pneumoniae [4]. Besides, the inhibition result in [2] was “Dose-dependent effect”.

A word on the IC50: it is the point on the concentration scale where inhibition reaches its midpoint. As for `COc1c(Br)cc(/C=C/C(=O)NCCCNCCCNCCCNC(=O)/C=C/c2cc(Br)c(OC)c(Br)c2)cc1Br`, the IC50 is 663 µM in [6] and 237 µM in [8]. Further, the MIC in the test with Klebsiella aerogenes [1] is 100 µM (≈ 82.4 µg/mL); in the test with Staphylococcus aureus, 12.5 µM (≈ 10.3 µg/mL); in the test with Pseudomonas aeruginosa it was 25 µM (≈ 20.6 µg/mL); in the test with Klebsiella pneumoniae [5], 12.5 µM (≈ 10.3 µg/mL). The Activity worked out at 3.12 µM in test [2]; 12.5 µM in [7]; 12.5 µM in the test with Klebsiella aerogenes [3]; 12.5 µM with Klebsiella pneumoniae [4]; 1.6 µM in [9]. For the same compound, the inhibition entry in test [2] was “Dose-dependent effect”.

Take `COc1c(Br)cc(/C=C/C(=O)NCCNCCNCCN)cc1Br`: the MIC in the test on Klebsiella aerogenes [1], in the test on Staphylococcus aureus, in the test on Pseudomonas aeruginosa and in the test on Klebsiella pneumoniae [5] was > 200 µM throughout. Also, the Activity in [2] is > 100 µM; with Klebsiella aerogenes [3] it was > 100 µM; with Klebsiella pneumoniae [4] it was >100 µM. Besides, in test [2], the inhibition result is “Dose-dependent effect”.

On to `COc1c(Br)cc(/C=C/C(=O)NCCCN2CCN(CCCN)CC2)cc1Br`, for which the MIC with Klebsiella aerogenes [1] was > 200 µM; with Staphylococcus aureus, 6.25 µM (≈ 3.24 µg/mL); in the test with Pseudomonas aeruginosa it was > 200 µM; in the test with Klebsiella pneumoniae [5] it was > 200 µM. The Activity with Klebsiella aerogenes [3] was > 100 µM; in the test on Klebsiella pneumoniae [4] it was >100 µM.

Consider `COc1c(Br)cc(/C=C/C(=O)NCCCN)cc1Br`, for which the MIC in the test with Klebsiella aerogenes [1] is > 200 µM; in the test on Staphylococcus aureus, > 200 µM; in the test with Pseudomonas aeruginosa, 100 µM (≈ 39.2 µg/mL); in the test with Klebsiella pneumoniae [5], > 200 µM. The Activity in test [2] is 100 µM; with Klebsiella aerogenes [3], > 100 µM; in the test on Klebsiella pneumoniae [4] it was 100 µM. Moreover, in test [2], the inhibition entry was “Dose-dependent effect”.

Regarding `COc1c(Br)cc(/C=C/C(=O)NCCCNCCCCN)cc1Br.Cl.Cl`, the IC50 in test [6] amounted to 1660 µM; in [8], 129 µM. Further, the minimum inhibitory concentration (MIC) was 100 µM with Klebsiella aerogenes [1], > 200 µM in the test with Staphylococcus aureus, > 200 µM with Pseudomonas aeruginosa and > 200 µM in the test on Klebsiella pneumoniae [5]. In addition, the Activity in [2] came out at 12.5 µM; in test [7] it was 200 µM; in the test with Klebsiella aerogenes [3], 25 µM; in the test on Klebsiella pneumoniae [4], 3.12 µM; in [9], 0.8 µM. For the same compound, the inhibition entry in test [2] is “Dose-dependent effect”.

As to `COc1c(Br)cc(/C=C/C(=O)NCCCOCCCCOCCCN)cc1Br`, the MIC in the test with Klebsiella aerogenes [1], in the test with Staphylococcus aureus, with Pseudomonas aeruginosa and in the test on Klebsiella pneumoniae [5] was > 200 µM each time. Moreover, the Activity was > 100 µM in test [2], > 100 µM with Klebsiella aerogenes [3] and >100 µM in the test with Klebsiella pneumoniae [4]. The inhibition entry in test [2] is “Dose-dependent effect”.

On to `O=C(N[C@H](CO)[C@H](O)c1ccc([N+](=O)[O-])cc1)C(Cl)Cl` [CHLORAMPHENICOL], for which the MIC in the test with Klebsiella aerogenes [1] and in the test on Pseudomonas aeruginosa was > 200 µM throughout.

For the compound `COc1c(Br)cc(/C=C/C(=O)NCCCCNCCCN)cc1Br.Cl.Cl`, the IC50 in test [6] turned out to be 108 µM; in test [8] it was 33 µM. For the same compound, the MIC in the test on Klebsiella aerogenes [1] was > 200 µM; in the test with Staphylococcus aureus, 200 µM; in the test with Pseudomonas aeruginosa, 200 µM; in the test on Klebsiella pneumoniae [5], > 200 µM. Besides, the Activity was 3.12 µM in [2]; 100 µM in test [7]; 6.25 µM in the test with Klebsiella aerogenes [3]; 3.12 µM in the test on Klebsiella pneumoniae [4]; 3.12 µM in test [9]. The inhibition entry in [2] was “Dose-dependent effect”.

On to `COc1c(Br)cc(/C=C/C(=O)NCCN)cc1Br`, for which the MIC with Klebsiella aerogenes [1], in the test with Staphylococcus aureus, in the test on Pseudomonas aeruginosa and with Klebsiella pneumoniae [5] was > 200 µM throughout. The Activity is > 100 µM in test [2], > 100 µM with Klebsiella aerogenes [3] and 50 µM with Klebsiella pneumoniae [4]. The inhibition entry in test [2] is “Dose-dependent effect”.

On to `COc1c(Br)cc(/C=C/C(=O)NCCCN(C)CCCN)cc1Br`, for which the IC50 in test [6] was found to be 174 µM; in test [8] it was 24 µM. Further, the MIC is > 200 µM in the test on Klebsiella aerogenes [1], > 200 µM in the test on Staphylococcus aureus, 200 µM (≈ 92.6 µg/mL) in the test on Pseudomonas aeruginosa and > 200 µM with Klebsiella pneumoniae [5].

In the case of `COc1c(Br)cc(/C=C/C(=O)NCCCN2CCCC2)cc1Br`, the MIC in the test on Klebsiella aerogenes [1], in the test on Staphylococcus aureus, with Pseudomonas aeruginosa and in the test on Klebsiella pneumoniae [5] was > 200 µM in each case. Besides, the Activity in test [2] was 25 µM; in the test on Klebsiella aerogenes [3], > 100 µM; in the test on Klebsiella pneumoniae [4] it was >100 µM. Moreover, the inhibition entry in test [2] is “Dose-dependent effect”.

Consider `COc1c(Br)cc(/C=C/C(=O)NCCNCCNCCNCCN)cc1Br`, for which the IC50 in test [6] was 573 µM; in [8] it was 237 µM. Moreover, the MIC with Klebsiella aerogenes [1] was 200 µM (≈ 101 µg/mL); in the test with Staphylococcus aureus, 50 µM (≈ 25.4 µg/mL); in the test on Pseudomonas aeruginosa, 100 µM (≈ 50.7 µg/mL); in the test on Klebsiella pneumoniae [5] it was > 200 µM. Also, the Activity in test [2] was determined as 6.25 µM; in [7], 100 µM; with Klebsiella aerogenes [3] it was 12.5 µM; in the test on Klebsiella pneumoniae [4], 3.12 µM; in test [9], 6.25 µM. In [2], the inhibition result was “Dose-dependent effect”.

Consider `COc1c(Br)cc(/C=C/C(=O)NCCCN2CCOCC2)cc1Br`, for which the MIC in the test on Klebsiella aerogenes [1], with Staphylococcus aureus, in the test with Pseudomonas aeruginosa and in the test on Klebsiella pneumoniae [5] was > 200 µM throughout. Further, the Activity in test [2] was > 100 µM; in the test with Klebsiella aerogenes [3], > 100 µM; with Klebsiella pneumoniae [4], >100 µM. Moreover, the inhibition entry in test [2] is “Dose-dependent effect”.
